INS-1E ATP HTS = protection of INS-1E cells from cytokine death, primary screen, ATP luminescence, single point | INS-1E cytokine-induced death, 48 h; normalised: neutral wells 0, positive control 100 | protection from cytokine-induced ATP loss, % at 10 µM | 20,000 compounds, 0.1% hits | AID 488910, 2010;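 active means mean replicate protection from cytokine-induced ATP loss at least 50% and at least 75% of replicates each reaching 50%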
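Assay system: INS-1E rat insulinoma cells. Amount: 8000 cells per well. Medium: phenol-red-free RPMI with 5% fetal bovine serum. Reagent: IL-1β, TNF-α and IFN-γ cytokine mix. Doses: one compound concentration, pin transfer. Schedule: 48 h co-treatment, 10 min post-lysis read. Detection: CellTiter-Glo luminescence measuring cellular ATP.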
T cruzi intra = inhibitors of intracellular Trypanosoma cruzi, primary screen, cell-based, plate reader, single point, set 2 | activity score (inhibition), % at 5.01 µM | intracellular Trypanosoma cruzi in host cells | AID 651903, 2012 | 22,000 compounds, 4.9% hits; in the data active means activity score above about 55%;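 further: parasites and compound incubated about four days before reading; 0% = median of neutral control wells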
A1 apoptosis 2 = A1 inhibitors via caspase activation, primary screen, cell-based, luminescence, HTS, two replicates; MEF A1-2A-BIM cells, caspase-Glo luminescence, 3 h; percent of clofoctol response, DMSO zero; caspase activation, % (test concentration not listed); 24,000 tested, under 10 active; in the data active means caspase activation above about 5.9%
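Material: A1-2A-BIM-expressing MEF cells. Buffer or medium: RPMI-1640 plus 10% FBS. Incubation: cells settled overnight, compound exposure 3 h at 37 °C, 5% CO2. Signal: Caspase-Glo 3/7 luminescence, 1 h at room temperature.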
* marks the source's active call; other numbers are inactive results. The sample as a whole holds a higher share of hits than the screen did.

What do the screens show for `C[C@@H]1CN([C@H](C)CO)C(=O)c2cccc(NC(=O)Nc3cccc4ccccc34)c2O[C@@H]1CN(C)C(=O)Nc1ccc(C(F)(F)F)cc1`?
INS-1E ATP HTS: -105.3; T cruzi intra: 64.8*; A1 apoptosis 2: -0.4

How did O=C(O)CCCCCCC(=O)N/N=C/c1cc(Br)ccc1O do in these assays?
INS-1E ATP HTS: 10.6; T cruzi intra: -11.2; A1 apoptosis 2: -0.5

How did Cc1c(NC(=O)/C(C#N)=C/c2cccc([N+](=O)[O-])c2)c(=O)n(-c2ccccc2)n1C do in these assays?
A1 apoptosis 2: 0.3

How did C[C@@H]1CN([C@@H](C)CO)C(=O)Cc2cc(NC(=O)Cc3ccccc3)ccc2O[C@H]1CN(C)S(=O)(=O)c1cccs1 do in these assays?
A1 apoptosis 2: 1.2

How did C[C@H](CO)N1C[C@H](C)[C@H](CN(C)Cc2ccc(Oc3ccccc3)cc2)Oc2c(NC(=O)c3cnccn3)cccc2C1=O do in these assays?
INS-1E ATP HTS: -29.1; T cruzi intra: 68.8*; A1 apoptosis 2: -0.5

How did C[C@H]1CN([C@@H](C)CO)C(=O)c2cccc(NC(=O)Nc3ccccc3)c2O[C@@H]1CN(C)Cc1ccc(Cl)c(Cl)c1 do in these assays?
INS-1E ATP HTS: -13.1; T cruzi intra: 8.8; A1 apoptosis 2: -0.8

How did C[C@@H]1CN([C@H](C)CO)C(=O)c2cccc(NC(=O)c3ccc(-c4nccs4)cc3)c2O[C@H]1CN(C)Cc1ccc(Oc2ccccc2)cc1 do in these assays?
INS-1E ATP HTS: -21.6; T cruzi intra: 81.1*; A1 apoptosis 2: -0.1

What do the screens show for `Cc1noc(C)c1S(=O)(=O)Nc1ccc2c(c1)C(=O)N([C@@H](C)CO)C[C@@H](C)[C@H](CN(C)C(=O)Nc1ccc(C(F)(F)F)cc1)OCCCC[C@H](C)O2`?
A1 apoptosis 2: 0.3

Results for CCOc1cccc(/C=N/NC(=O)c2ccc(C(=O)NO)cc2)c1OCC ?
A1 apoptosis 2: 0.4

What do the screens show for `C[C@@H]1CN([C@H](C)CO)C(=O)Cc2cc(NC(=O)C3CCCCC3)ccc2O[C@@H]1CN(C)Cc1ccc(-c2ccccc2)cc1`?
INS-1E ATP HTS: -76.8; T cruzi intra: inconclusive; A1 apoptosis 2: 2.4

What do the screens show for `C[C@H]1CN([C@@H](C)CO)C(=O)c2cc(NS(=O)(=O)c3ccc(F)cc3)ccc2O[C@@H]1CN(C)S(=O)(=O)c1ccccc1`?
INS-1E ATP HTS: 0.5; T cruzi intra: 0.6; A1 apoptosis 2: -0.4

How did COc1ccc(S(=O)(=O)N(C)C[C@@H]2Oc3ccc(NS(=O)(=O)c4ccccc4)cc3CC(=O)N([C@H](C)CO)C[C@H]2C)cc1 do in these assays?
INS-1E ATP HTS: 10.5; T cruzi intra: -14.6; A1 apoptosis 2: 1.0

What do the screens show for `C[C@@H]1CN([C@@H](C)CO)C(=O)c2cccc(NC(=O)CCCCCC(=O)Nc3ccccc3N)c2O[C@H]1CN(C)Cc1ccc2c(c1)OCO2`?
INS-1E ATP HTS: 25.2; T cruzi intra: 58.6*; A1 apoptosis 2: 0.2

What do the screens show for `O=C1O[C@H](c2ccccc2)[C@H](c2ccccc2)N2[C@H]1[C@@H](C(=O)O)[C@]1(C(=O)Nc3ccc(C#CC4(O)CCCCCC4)cc31)[C@H]2c1ccccc1OCCO`?
A1 apoptosis 2: 0.9

Results for C[C@@H]1CN([C@@H](C)CO)C(=O)c2cccc(NC(=O)Nc3ccc(C(F)(F)F)cc3)c2O[C@H]1CN(C)S(=O)(=O)c1ccc(F)cc1 ?
INS-1E ATP HTS: -7.3; T cruzi intra: 33.0; A1 apoptosis 2: 1.3

How did CC1=C(C/C=N/NC(=O)CCCCCCC(=O)Nc2ccccc2O)C(C)(C)CCC1 do in these assays?
INS-1E ATP HTS: 7.8; T cruzi intra: 6.5

How did COc1ccc(S(=O)(=O)N(C)C[C@@H]2Oc3c(NC(=O)c4nc5ccccc5s4)cccc3C(=O)N([C@H](C)CO)C[C@@H]2C)cc1 do in these assays?
INS-1E ATP HTS: -50.0; T cruzi intra: 69.8*; A1 apoptosis 2: -0.4

What do the screens show for `O=C(CCCCCCC(=O)N/N=C\c1cccc(Br)c1)NO`?
INS-1E ATP HTS: 68.1*; T cruzi intra: -21.1

How did COc1ccc(C#Cc2ccc3c(c2)[C@]2(C(=O)N3)[C@H](C(=O)O)[C@H]3C(=O)O[C@H](c4ccccc4)[C@H](c4ccccc4)N3[C@@H]2c2ccc(OCCO)cc2)cc1 do in these assays?
A1 apoptosis 2: -1.1

What do the screens show for `C[C@@H]1CN([C@@H](C)CO)C(=O)c2cccc(NC(=O)NC3CCCCC3)c2O[C@@H]1CN(C)Cc1ccccc1`?
INS-1E ATP HTS: -33.1; T cruzi intra: -19.7; A1 apoptosis 2: 0.5

What do the screens show for `CC(=O)Nc1ccc(C(=O)Nc2ccccc2[N+](=O)[O-])cc1`?
A1 apoptosis 2: -2.0

What do the screens show for `C[C@H]1CN([C@@H](C)CO)C(=O)c2cc(NC(=O)CCCN(C)C)ccc2O[C@H]1CN(C)C(=O)Nc1ccccc1`?
A1 apoptosis 2: 1.4

How did C[C@@H]1CN([C@H](C)CO)C(=O)c2cccc(NC(=O)C3CC3)c2O[C@H]1CN(C)S(C)(=O)=O do in these assays?
INS-1E ATP HTS: 5.9; T cruzi intra: -15.0

Results for C[C@@H]1CN([C@H](C)CO)C(=O)c2cccc(NC(=O)Nc3ccc(C(F)(F)F)cc3)c2O[C@@H]1CN(C)C(=O)Nc1ccc2c(c1)OCO2 ?
INS-1E ATP HTS: -35.7; T cruzi intra: 43.6; A1 apoptosis 2: 0.2

How did COC(=O)CCCCCCC(=O)N/N=C/c1ccc(Sc2nnc(C)n2C)o1 do in these assays?
INS-1E ATP HTS: -2.1; T cruzi intra: 2.1

How did C[C@H](CO)N1C[C@H](C)[C@H](CN(C)Cc2ccc3c(c2)OCO3)Oc2c(NC(=O)Nc3ccc(C(F)(F)F)cc3)cccc2C1=O do in these assays?
INS-1E ATP HTS: -50.8; T cruzi intra: 62.2*; A1 apoptosis 2: 0.0

What do the screens show for `C[C@H]1CN([C@@H](C)CO)C(=O)c2cc(NS(=O)(=O)c3ccccc3)ccc2O[C@@H]1CN(C)Cc1ccc(-c2ccccc2)cc1`?
INS-1E ATP HTS: -24.2; T cruzi intra: 67.4*; A1 apoptosis 2: 0.4

What do the screens show for `C[C@H](CO)N1C[C@H](C)[C@@H](CN(C)Cc2ccc(Oc3ccccc3)cc2)Oc2ccc(N(C)C)cc2C1=O`?
INS-1E ATP HTS: -10.0; T cruzi intra: 71.3*; A1 apoptosis 2: -1.5

Results for COc1ccc(/C=N/NC(=O)CCCCCCC(=O)Nc2ccccc2O)c(OC)c1 ?
INS-1E ATP HTS: -1.9; T cruzi intra: -8.2; A1 apoptosis 2: -0.2

Results for C[C@H]1CN([C@@H](C)CO)C(=O)c2cccc(NC(=O)c3nc4ccccc4s3)c2O[C@H]1CN(C)S(=O)(=O)c1cccs1 ?
INS-1E ATP HTS: -11.3; T cruzi intra: 36.8; A1 apoptosis 2: -0.4

Results for Cc1nc(S(=O)(=O)NC[C@@H]2CCCN(Cc3cccc(OCCO)c3)C2)cn1C ?
A1 apoptosis 2: 0.0

How did Cc1ccc(S(=O)(=O)N[C@@H](Cc2ccccc2)C(=O)NCCn2cc(-c3ccccc3N)nn2)cc1 do in these assays?
A1 apoptosis 2: -0.2

Results for C[C@@H]1CN([C@@H](C)CO)C(=O)c2cccc(NC(=O)c3nc4ccccc4s3)c2O[C@@H]1CN(C)S(=O)(=O)c1ccccc1 ?
INS-1E ATP HTS: -40.4; T cruzi intra: 60.4*

High-throughput results (PubChem BioAssay)
